Assay results published in ChEMBL document CHEMBL1811814, “Synthesis and evaluation of indole, pyrazole, chromone and pyrimidine based conjugates for tumor growth inhibitory activities--development of highly efficacious cytotoxic agents” (Eur J Med Chem, 2010).

Tests used:
Format in all cases: functional
HCT-116 [1] = experiment: Growth inhibition of human HCT116 cells
HCT-15 = experiment: Growth inhibition of human HCT15 cells
KM12 [2] = experiment: Growth inhibition of human KM12 cells
SW-620 [3] = experiment: Growth inhibition of human SW620 cells
SNB-19 = experiment: Growth inhibition of human SNB19 cells
U-251 = experiment: Growth inhibition of human U251 cells
LOX IMVI [4] = experiment: Growth inhibition of human LOXIMVI cells
Malme-3M = experiment: Growth inhibition of human MALME-3M cells
MDA-MB-435 = experiment: Growth inhibition of human MDA-MB-435 cells
SK-MEL-2 [5] = experiment: Growth inhibition of human SK-MEL-2 cells
UACC-257 = experiment: Growth inhibition of human UACC257 cells
UACC-62 [6] = experiment: Growth inhibition of human UACC62 cells
OVCAR-4 [7] = experiment: Growth inhibition of human OVCAR4 cells
SK-OV-3 = experiment: Growth inhibition of human SKOV3 cells
A498 = experiment: Growth inhibition of human A498 cells
ACHN = experiment: Growth inhibition of human ACHN cells
SN12C = experiment: Growth inhibition of human SN12C cells
T47D [8] = experiment: Growth inhibition of human T47D cells
K562 [9] = experiment: Growth inhibition of human K562 cells assessed tumor cell growth at 10^-5 M; parameters: scale not given: the % may be the effect or the level left
Procedure, shortened: (§1)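 NCI 60-human-tumor-cell-line panel screen. Each compound was tested at a single concentration of 10^-5 M, and percent growth of tumor cells was recorded for each cell line. Growth inhibition was expressed from these percent-growth values.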

A549 = experiment: Growth inhibition of human A549 cells assessed tumor cell growth at 10^-5 M; parameters: scale not given: the % may be the effect or the level left; procedure, shortened: as §1
HOP-62 = experiment: Growth inhibition of human HOP62 cells assessed tumor cell growth at 10^-5 M; parameters: scale not given: the % may be the effect or the level left; procedure, shortened: as §1
HOP-92 = experiment: Growth inhibition of human HOP92 cells assessed tumor cell growth at 10^-5 M; parameters: scale not given: the % may be the effect or the level left; procedure, shortened: as §1
NCI-H23 [10] = experiment: Growth inhibition of human NCI-H23 cells assessed tumor cell growth at 10^-5 M; parameters: scale not given: the % may be the effect or the level left; procedure, shortened: as §1
NCI-H322M [11] = experiment: Growth inhibition of human NCI-H322M cells assessed tumor cell growth at 10^-5 M; parameters: scale not given: the % may be the effect or the level left; procedure, shortened: as §1
NCI-H460 [12] = experiment: Growth inhibition of human NCI-H460 cells assessed tumor cell growth at 10^-5 M; parameters: scale not given: the % may be the effect or the level left; procedure, shortened: as §1
COLO 205 = experiment: Growth inhibition of human COLO205 cells assessed tumor cell growth at 10^-5 M; parameters: scale not given: the % may be the effect or the level left; procedure, shortened: as §1
HCC 2998 = experiment: Growth inhibition of human HCC2998 cells assessed tumor cell growth at 10^-5 M; parameters: scale not given: the % may be the effect or the level left; procedure, shortened: as §1
HCT-116 [13] = experiment: Growth inhibition of human HCT116 cells assessed tumor cell growth at 10^-5 M; parameters: scale not given: the % may be the effect or the level left; procedure, shortened: as §1
KM12 [14] = experiment: Growth inhibition of human KM12 cells assessed tumor cell growth at 10^-5 M; parameters: scale not given: the % may be the effect or the level left; procedure, shortened: as §1
SW-620 [15] = experiment: Growth inhibition of human SW620 cells assessed tumor cell growth at 10^-5 M; parameters: scale not given: the % may be the effect or the level left
Procedure, shortened: (§2)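 Single-dose screen at 10^-5 M across the 60 human tumor cell line panel, run to NCI standards. The value is the percent growth of each cell line in the presence of compound. Compounds active at this dose moved on to five-concentration testing (10^-4 to 10^-8 M).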

SF-268 = experiment: Growth inhibition of human SF268 cells assessed tumor cell growth at 10^-5 M; parameters: scale not given: the % may be the effect or the level left; procedure, shortened: as §1
SF-539 = experiment: Growth inhibition of human SF539 cells assessed tumor cell growth at 10^-5 M; parameters: scale not given: the % may be the effect or the level left; procedure, shortened: as §1
LOX IMVI [16] = experiment: Growth inhibition of human LOXIMVI cells assessed tumor cell growth at 10^-5 M; parameters: scale not given: the % may be the effect or the level left; procedure, shortened: as §1
SK-MEL-2 [17] = experiment: Growth inhibition of human SK-MEL-2 cells assessed tumor cell growth at 10^-5 M; parameters: scale not given: the % may be the effect or the level left; procedure, shortened: as §1
SK-MEL-28 = experiment: Growth inhibition of human SK-MEL-28 cells assessed tumor cell growth at 10^-5 M; parameters: scale not given: the % may be the effect or the level left; procedure, shortened: as §1
UACC-62 [18] = experiment: Growth inhibition of human UACC62 cells assessed tumor cell growth at 10^-5 M; parameters: scale not given: the % may be the effect or the level left; procedure, shortened: as §2
IGROV-1 = experiment: Growth inhibition of human IGROV1 cells assessed tumor cell growth at 10^-5 M; parameters: scale not given: the % may be the effect or the level left; procedure, shortened: as §1
OVCAR-3 = experiment: Growth inhibition of human OVCAR3 cells assessed tumor cell growth at 10^-5 M; parameters: scale not given: the % may be the effect or the level left; procedure, shortened: as §1
OVCAR-4 [19] = experiment: Growth inhibition of human OVCAR4 cells assessed tumor cell growth at 10^-5 M; parameters: scale not given: the % may be the effect or the level left; procedure, shortened: as §1
OVCAR-8 = experiment: Growth inhibition of human OVCAR8 cells assessed tumor cell growth at 10^-5 M; parameters: scale not given: the % may be the effect or the level left; procedure, shortened: as §1
TK-10 = experiment: Growth inhibition of human TK10 cells assessed tumor cell growth at 10^-5 M; parameters: scale not given: the % may be the effect or the level left; procedure, shortened: as §2
PC-3 = experiment: Growth inhibition of human PC3 cells assessed tumor cell growth at 10^-5 M; parameters: scale not given: the % may be the effect or the level left; procedure, shortened: as §1
MCF7 = experiment: Growth inhibition of human MCF7 cells assessed tumor cell growth at 10^-5 M; parameters: scale not given: the % may be the effect or the level left; procedure, shortened: as §1
T47D [20] = experiment: Growth inhibition of human T47D cells assessed tumor cell growth at 10^-5 M; parameters: scale not given: the % may be the effect or the level left; procedure, shortened: as §2
MDA-MB-468 = experiment: Growth inhibition of human MDA-MB-468 cells assessed tumor cell growth at 10^-5 M; parameters: scale not given: the % may be the effect or the level left; procedure, shortened: as §1
HL-60(TB) = experiment: Growth inhibition of human HL-60(TB) cells
K562 [21] = experiment: Growth inhibition of human K562 cells
[22] = Growth inhibition of human RPMI8266 cells
EKVX = experiment: Growth inhibition of human EKVX cells
NCI-H226 = experiment: Growth inhibition of human NCI-H226 cells
NCI-H23 [23] = experiment: Growth inhibition of human NCI-H23 cells
NCI-H322M [24] = experiment: Growth inhibition of human NCI-H322M cells
NCI-H460 [25] = experiment: Growth inhibition of human NCI-H460 cells
[26] = read-out: LC50 (the source's name)

Structure (SMILES): O=C1/C(=C\c2ccccn2)c2ccccc2N1c1c(Cl)cccc1Cl
- GI50 (HCT-116 [1]): 1.7 µM
- CC50 (HCT-116 [1]; [26]): 6.9 µM
- GI50 (HCT-15): 2 µM
- CC50 (HCT-15; [26]): 28.8 µM
- GI50 (KM12 [2]): 1.8 µM
- CC50 (KM12 [2]; [26]): 6.3 µM
- GI50 (SW-620 [3]): 1.9 µM
- CC50 (SW-620 [3]; [26]): 6.7 µM
- GI50 (SNB-19): 2.2 µM
- CC50 (SNB-19; [26]): 32.3 µM
- GI50 (U-251): 1.8 µM
- CC50 (U-251; [26]): 7.4 µM
- GI50 (LOX IMVI [4]): 1.7 µM
- CC50 (LOX IMVI [4]; [26]): 6.4 µM
- GI50 (Malme-3M): 1.9 µM
- CC50 (Malme-3M; [26]): 16.9 µM
- GI50 (MDA-MB-435): 1.8 µM
- CC50 (MDA-MB-435; [26]): 61.6 µM
- GI50 (SK-MEL-2 [5]): 2.3 µM
- CC50 (SK-MEL-2 [5]; [26]): 24.5 µM
- GI50 (UACC-257): 1.7 µM
- CC50 (UACC-257; [26]): 18.2 µM
- GI50 (UACC-62 [6]): 1.6 µM
- CC50 (UACC-62 [6]; [26]): 6.9 µM
- GI50 (OVCAR-4 [7]): 3.7 µM
- CC50 (OVCAR-4 [7]; [26]): > 100 µM
- GI50 (SK-OV-3): 3.4 µM
- CC50 (SK-OV-3; [26]): 74.1 µM
- GI50 (A498): 2.9 µM
- CC50 (A498; [26]): 72.4 µM
- GI50 (ACHN): 1.8 µM
- CC50 (ACHN; [26]): 7.2 µM
- GI50 (SN12C): 2.2 µM
- CC50 (SN12C; [26]): 58.8 µM
- GI50 (T47D [8]): 2.3 µM
- CC50 (T47D [8]; [26]): > 100 µM
- Activity (K562 [9]): 9.42%
- Activity (A549): 50.33%
- Activity (HOP-62): 5.17%
- Activity (HOP-92): -7.93%
- Activity (NCI-H23 [10]): 12.97%
- Activity (NCI-H322M [11]): 61.39%
- Activity (NCI-H460 [12]): -29.25%
- Activity (COLO 205): -1.34%
- Activity (HCC 2998): -82.08%
- Activity (HCT-116 [13]): -94.37%
- Activity (KM12 [14]): -2.11%
- Activity (SW-620 [15]): -56.9%
- Activity (SF-268): 7.81%
- Activity (SF-539): 1.27%
- Activity (LOX IMVI [16]): -89.2%
- Activity (SK-MEL-2 [17]): 48.8%
- Activity (SK-MEL-28): -10.05%
- Activity (UACC-62 [18]): 24.91%
- Activity (IGROV-1): 8.25%
- Activity (OVCAR-3): 27.36%
- Activity (OVCAR-4 [19]): -7.46%
- Activity (OVCAR-8): 4.47%
- Activity (TK-10): 52%
- Activity (PC-3): 31.44%
- Activity (MCF7): -10.81%
- Activity (T47D [20]): 12.74%
- Activity (MDA-MB-468): -17.24%
- GI50 (HL-60(TB)): 3.8 µM
- CC50 (HL-60(TB); [26]): > 100 µM
- GI50 (K562 [21]): 3.9 µM
- CC50 (K562 [21]; [26]): > 100 µM
- GI50 [22]: 2.2 µM
- CC50 [22, 26]: > 100 µM
- GI50 (EKVX): 2 µM
- CC50 (EKVX; [26]): > 100 µM
- GI50 (NCI-H226): 0.01 µM
- CC50 (NCI-H226; [26]): 9.1 µM
- GI50 (NCI-H23 [23]): 3.5 µM
- LC50 (concentration killing 50% of cells) (NCI-H23 [23]): > 100 µM
- GI50 (NCI-H322M [24]): 2.8 µM
- CC50 (NCI-H322M [24]; [26]): 28.8 µM
- GI50 (NCI-H460 [25]): 1.8 µM
- CC50 (NCI-H460 [25]; [26]): 7 µM
